Consider 63 compounds from PubChem BioAssay AID561 (The Scripps Research Institute Molecular Screening Center, 2006).

The whole screen tested about 65,000 compounds, of which about 280 (0.43%) were called active.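 The calls were made as follows: active = inhibition above the mean of all tested compounds plus 3 SD (cut at about 52% in these data); inactive = the rest.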 Shown is part of a subset that was picked to be rich in actives.

The target in the test is Nuclear receptor ROR-alpha (Homo sapiens) (UniProt P35398). Description: suppression of basal RORA-driven reporter transcription – cell-based, luminescence, primary screen (AID 561).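 Also: 0% = RORA-transfected cells with DMSO and 100% = mock-transfected cells lacking RORA.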 The note with it: CHO-K1 Gal4-RORA LBD luciferase reporter, at 10 µM, active compounds read high. Put shortly: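 Material: transiently transfected CHO-K1 cells, Gal4-DBD/human RORA-LBD fusion plus 5xGal4-luciferase reporter; doses: single concentration per compound, 10 µM final; incubation: 20 h at 37 °C; detection: luminescence from basal luciferase reporter expression; read-out: % inhibition of basal luciferase versus +RORA/-RORA DMSO controls; replication: tested once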
Chain of Nuclear receptor ROR-alpha (Homo sapiens) (P35398 whole entry, looked up, the tested form may be a part): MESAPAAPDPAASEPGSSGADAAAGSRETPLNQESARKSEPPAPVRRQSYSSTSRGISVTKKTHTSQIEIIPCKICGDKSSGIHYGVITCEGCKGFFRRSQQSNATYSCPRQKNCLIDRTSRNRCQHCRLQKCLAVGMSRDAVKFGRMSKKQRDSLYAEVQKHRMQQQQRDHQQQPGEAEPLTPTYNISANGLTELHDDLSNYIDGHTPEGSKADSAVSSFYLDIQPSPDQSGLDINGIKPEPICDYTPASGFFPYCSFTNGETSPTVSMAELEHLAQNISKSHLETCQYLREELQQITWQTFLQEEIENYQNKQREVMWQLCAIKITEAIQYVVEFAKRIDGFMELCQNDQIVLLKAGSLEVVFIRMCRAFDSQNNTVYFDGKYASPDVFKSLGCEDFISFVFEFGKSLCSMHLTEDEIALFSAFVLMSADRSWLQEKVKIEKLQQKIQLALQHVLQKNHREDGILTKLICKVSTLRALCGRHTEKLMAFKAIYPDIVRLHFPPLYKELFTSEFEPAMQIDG
A general note: In a reporter assay the amount or activity of a reporter protein is the signal.
One may read the inhibition as the relative decrease from the control value, in per cent. For `CCOC(=O)CSc1nncc2ccc(OC)c(OC)c12`, the inhibition is 21% (inactive).

Regarding `Cn1c(=O)c(C(=O)Nc2ncccn2)c(O)c2ccccc21`, the inhibition was -61% (inactive). Then `NC(=O)CSC1=Nc2ccccc2C2=NC(CCC(=O)NCc3ccc(F)cc3)C(=O)N12` (stereo not drawn), with 17.5% (inactive); and `COCn1c(COc2ccccc2)nc2ccccc21`, with -53.4% (inactive); and `CCOC(=O)C1=C(CC)Nc2ccccc2N=C1NC(=O)c1cccc(S(=O)(=O)N2CCCC2)c1`, with -0.9% (inactive). In the case of `COc1ccccc1C1/C(=C(/O)c2ccc(C)cc2)C(=O)C(=O)N1Cc1ccco1` (stereo not drawn), the inhibition is -17.5% (inactive).

As to `COc1ccccc1-n1nnnc1S(=O)(=O)Cc1ccc(Cl)cc1`, the inhibition is 54.4% (active). The figure for `Cn1c(SCc2c(F)cccc2Cl)nnc1-c1cnccn1` is -62.8% (inactive). Then `O=C(Cc1c(F)cccc1Cl)N1CCN(C(=O)c2ccco2)CC1`, with 14.5% (inactive); and `O=C1c2ccccc2C(=O)N1c1ccccc1S(=O)C(F)(F)F` (stereo not drawn), with -6.1% (inactive).

Consider `CCOC(=O)CCCNC(=O)CN1C(=O)NC(CCc2ccccc2)C1=O` (stereo not drawn), for which the inhibition was -7.9% (inactive). For `CC(C)n1c(SCC(=O)Nc2ccccc2N2CCCCC2)nc2c1c(=O)n(C)c(=O)n2C`, the inhibition is 18.7% (inactive).

As for `CCSc1nc(C)nc2c1oc1ccccc12`, the inhibition was -1% (inactive).

For `CN(Cc1ccccc1)c1nc2c(c(=O)[nH]c(=O)n2C)n1CCSc1nc2ccccc2[nH]1`, the inhibition was -1.9% (inactive). Then `Cc1noc(C)c1COC(=O)Cn1c(C)nc2ccccc21`, with -0.6% (inactive). Then `O=C(O)CC(c1ccccc1)n1cnnn1` (stereo not drawn), with 15.8% (inactive); and `C=CCOc1nc2c(c(=O)n(C)c(=O)n2C)n1Cc1ccc(Cl)cc1Cl`, with 63.5% (active). On to `CCN1C(=O)/C(=C2\SC(N3CCCCC3)=NC2=O)c2ccccc21`, for which the inhibition is -84.9% (inactive). Take `COC(=O)Cc1cc(=O)n(-c2nc3ccccc3s2)[nH]1`: the inhibition was 10.2% (inactive). The figure for `Cn1nnc2cc(C(=O)NCCC3=CCCCC3)ccc21` is -18% (inactive); for `Cc1cc(C)nc(N2CCN(c3ncnc4c3oc3ccccc34)CC2)n1` it is 7.6% (inactive); for `CSc1ccc(NC(=O)N2CC(C)OC(C)C2)cc1` (stereo not drawn) it is 9.2% (inactive). The figure for `CC(C)OCCCNc1ncnc2c1[nH]c1ccc(F)cc12` is 75.5% (active); for `COc1ccc(C(=O)Nc2ccc3c(c2)OCO3)cc1OC` it is -69.8% (inactive); for `O=C(CCSc1ccccc1)NCCSc1ccccn1` it is -13.3% (inactive). Regarding `CCOc1cc(C(=O)N2CCc3cc(OC)c(OC)cc3C2)ccc1OC(F)F`, the inhibition was 57.3% (active).

Take `COc1ccc(OC)c(NC(=O)Cn2c(=O)oc3ccccc32)c1`: the inhibition is -7.4% (inactive). With `CC1(C)CC(CCC(=O)Nc2ccccc2Cl)C(=O)O1` (stereo not drawn), the inhibition was 6.6% (inactive). With `O=C(c1cc(-c2cccs2)on1)N1CCCCC1`, the inhibition was -63.4% (inactive).

`COc1ccc(OCc2cccc(C(=O)N3CCCC3)c2)cc1`: the inhibition was -8.9% (inactive). In the case of `Cc1cc(Cl)c(S(=O)(=O)Nc2ccc3c(c2)OCCO3)cc1OCC(N)=O`, the inhibition is 22.5% (inactive). In the case of `Cc1cccc(NC(=O)CSc2nc3c(c(=O)[nH]2)CCC3)c1C`, the inhibition was 0.6% (inactive). The figure for `N#CC(=C1SC=CS1)c1nc(-c2ccccc2)cs1` is -59.7% (inactive); for `CC1(C)NC(=O)N(CCOc2cccc(Oc3ccccc3)c2)C1=O` it is -0.4% (inactive). Then `O=C(CN1C(=O)c2ccccc2S1(=O)=O)N1CCc2ccccc21`, with 37.4% (inactive); and `CCC(CC)C(=O)Nc1cccc(C(=O)N2CCCC2)c1`, with -11% (inactive). `COc1ccc(-n2ncc3c(N4CCc5ccccc54)ncnc32)cc1`: the inhibition is -50.3% (inactive).

Take `COc1ccc(-n2c(SC)nc(O)cc2=O)cc1`: the inhibition was 8.5% (inactive). Consider `CC(=O)Nc1ccc(S(=O)(=O)N2CCN(CCCOc3cc(C)ccc3C)CC2)cc1`, for which the inhibition is 13.3% (inactive). The figure for `CCC(=O)Oc1cccc(C(=O)Nc2ccc(-c3nnc(-c4ccco4)o3)cc2)c1` is -112% (inactive); for `O=C(NCCN1CCOCC1)c1ccc2c(c1)ncn2C1CCCC1` it is -3.7% (inactive); for `CC(=O)Nc1cccc(-c2cnc3ccccc3n2)c1` it is -72.9% (inactive). For the compound `Nc1ccc(-c2nnc(-c3ccc(-c4ccccc4)cc3)o2)cc1`, the inhibition was -60.7% (inactive). The figure for `COc1ccccc1CNC(=O)C1CCN(c2nc3ccccc3o2)CC1` is 14% (inactive); for `CC(C)Cc1cc(C(=O)NCCc2ccccc2)no1` it is -23.2% (inactive). Then `c1ccc2c(c1)OCC(CNc1ncnc3nc[nH]c13)O2` (stereo not drawn), with -20.2% (inactive); and `O=C(OC1CCOC1=O)c1ccc(-c2nc3ccccc3s2)s1` (stereo not drawn), with 60.6% (active); and `COc1ccccc1CNC(=O)C1CCCN(S(=O)(=O)c2cccc3cccnc23)C1` (stereo not drawn), with 5.2% (inactive). Then `COc1ccc(-c2noc(-c3cccc(OC)c3OC)n2)cc1OC`, with -89.8% (inactive). As to `Cc1ccnc(N2CCCC(C(=O)Nc3cc(F)ccc3C)C2)n1` (stereo not drawn), the inhibition is 5.7% (inactive). The figure for `Cc1cc(C(=O)OCC(=O)NCc2ccco2)c(C)n1-c1ccccc1` is -61.4% (inactive). On to `COc1ccc(C(=O)CSc2nnc(COc3ccccc3)n2Cc2ccco2)cc1`, for which the inhibition is -7.7% (inactive). The figure for `O=c1oc2cc(O)ccc2cc1-c1ccc(F)cc1` is -61.8% (inactive); for `COc1ccccc1C(=O)C(O)c1ccccc1OC` (stereo not drawn) it is -19.7% (inactive). Regarding `COc1ccccc1CNC(=O)CCCNS(=O)(=O)c1cccc2nsnc12`, the inhibition was 12.8% (inactive). Then `Fc1ccc2[nH]c3c(N4CCSCC4)ncnc3c2c1`, with 80.8% (active); and `CCS(=O)(=O)N1CCCC(C(=O)NCc2ccc(C)cc2)C1` (stereo not drawn), with 5.2% (inactive); and `Cc1ccc(F)cc1NC(=O)Cc1nn(C)c(=O)c2ccccc12`, with 53.5% (active).

With `O=C(NC1=NCCS1)c1ccc(Cl)s1`, the inhibition is -80.1% (inactive). The figure for `C#CCNc1nc(C(C)C)nc2c1nnn2Cc1ccccc1F` is -1.9% (inactive); for `COc1cccc(C2/C(=C(/O)c3ccncc3)C(=O)C(=O)N2CCCN(C)C)c1` (stereo not drawn) it is 17% (inactive); for `CC(=O)Nc1ccc(-c2cn3cccnc3n2)cc1` it is -27% (inactive). Then `CCCCOc1ccc(-c2ncc(C(=O)OCC)c(N)n2)cc1`, with -59.3% (inactive).
